# Source: ChEMBL document CHEMBL4359895, “Discovery and biological evaluation of darolutamide derivatives as inhibitors and down-regulators of wild-type AR and the mutants” (Eur J Med Chem, 2019)
# pIC50: −log10 of the molar value. Activity calls are given as the source filed them. The rule behind the calls is not given here.
# Tests used:
# VCaP [1] = test: Antitumor activity against castration-resistant human VCaP cells xenografted in BALB/c mouse assessed as tumor growth inhibition at 30 mg/kg, po administered for 40 days; assay type: functional; conditions: 960 h, read-out: TGI
# In short: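 Castration-resistant VCaP xenografts grown in male BALB/c nude mice. Animals dosed once daily for 40 days alongside a vehicle group. Tumor volume tracked over time, with tumor weights taken at end. Reported as tumor growth inhibition, mean ± SEM, N = 8-9 per group.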
# PC-3 = test: Cytotoxicity against human PC3 assessed as reduction in cell viability incubated for 6 days by CCK-8 assay; assay type: cell-based; conditions: PC-3, 144 h
# In short: (§1)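 Cell proliferation assay run on LNCaP/AR, VCaP, 22Rv1, PC-3 and L-02 cells, with PC-3 and L-02 serving as AR-independent toxicity controls. IC50 fitted in GraphPad Prism 5 as the mean of at least two experiments, each in duplicate. Deviations under 35%.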
# CWR22R = test: Antiproliferative activity against human 22Rv1 expressing AR assessed as reduction in cell viability incubated for 6 days by CCK-8 assay; assay type: functional, cell-based; conditions: 22Rv1, 144 h; in short: as §1
# VCaP [2] = test: Antiproliferative activity against human VCaP expressing AR assessed as reduction in cell viability at 30 uM incubated for 6 days by CCK-8 assay relative to control; conditions: 144 h, read-out: INH
# LNCaP [3] = test: Antiproliferative activity against human LNCAP expressing AR assessed as reduction in cell viability incubated for 6 days by CCK-8 assay; assay type: functional, cell-based; conditions: 144 h; in short: as §1
# [4] = biological target: Bromodomain-containing protein 4 (Homo sapiens) (UniProt O60885); test: Inhibition of BRD4 (unknown origin) by alpha-screen assay
# L02 = test: Cytotoxicity against human L02 assessed as reduction in cell viability incubated for 6 days by CCK-8 assay; assay type: cell-based; conditions: L02, 144 h; in short: as §1
# VCaP [5] = test: Antiproliferative activity against human VCaP expressing AR assessed as reduction in cell viability incubated for 6 days by CCK-8 assay; assay type: functional, cell-based; conditions: 144 h; in short: as §1
# [6] = biological target: T1, Androgen receptor (Homo sapiens) (UniProt P10275); test: Inhibition of AR in human HEK293 cells assessed as decrease in receptor transactivation at 10 uM incubated for 24 hrs by dual luciferase reporter gene assay; assay type: cell-based
# T1 sequence (whole entry): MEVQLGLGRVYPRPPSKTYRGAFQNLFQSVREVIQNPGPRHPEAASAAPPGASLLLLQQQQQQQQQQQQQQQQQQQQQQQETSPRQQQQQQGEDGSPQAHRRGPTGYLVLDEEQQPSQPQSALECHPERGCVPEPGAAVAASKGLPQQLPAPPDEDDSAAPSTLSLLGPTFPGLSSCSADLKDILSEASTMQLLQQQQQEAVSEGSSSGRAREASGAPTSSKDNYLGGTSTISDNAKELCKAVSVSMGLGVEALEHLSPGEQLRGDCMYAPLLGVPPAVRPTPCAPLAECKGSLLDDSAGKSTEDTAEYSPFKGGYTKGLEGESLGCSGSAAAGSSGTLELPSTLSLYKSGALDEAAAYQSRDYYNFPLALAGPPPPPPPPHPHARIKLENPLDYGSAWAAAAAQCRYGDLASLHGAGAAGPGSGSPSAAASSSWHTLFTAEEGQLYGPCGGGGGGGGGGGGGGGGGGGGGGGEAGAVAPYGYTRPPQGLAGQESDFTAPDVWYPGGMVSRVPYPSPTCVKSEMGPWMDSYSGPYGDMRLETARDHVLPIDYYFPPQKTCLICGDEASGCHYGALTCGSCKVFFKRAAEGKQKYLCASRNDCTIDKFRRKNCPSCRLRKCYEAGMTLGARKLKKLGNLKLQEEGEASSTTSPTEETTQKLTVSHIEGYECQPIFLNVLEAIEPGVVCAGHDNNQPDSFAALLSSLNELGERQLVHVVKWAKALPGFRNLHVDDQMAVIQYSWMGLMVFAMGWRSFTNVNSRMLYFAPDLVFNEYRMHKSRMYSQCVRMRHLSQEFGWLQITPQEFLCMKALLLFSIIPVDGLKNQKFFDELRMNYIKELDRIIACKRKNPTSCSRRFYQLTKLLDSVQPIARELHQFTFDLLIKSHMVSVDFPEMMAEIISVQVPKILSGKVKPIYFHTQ
# In short: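 HEK 293 cells transiently co-transfected with wt-AR expression vector and an androgen-responsive luciferase reporter construct. Cells given 2 nM testosterone plus 10 µM test compound (final concentrations). Read-out by luciferase, mean ± SD, n = 3.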
# LNCaP [7] = test: Inhibition of AR protein expression in human LNCAP cells at 20 uM incubated for 24 hrs by Western blot analysis; assay type: functional, cell-based
# In short: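 LNCaP cells treated with 20 µM compound or DMSO for 24 h. AR-full protein detected by western blot with tubulin as loading control, then quantified by ImageJ grayscale analysis.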
# [8] = Solubility of compound in PBS incubated for 24 hrs by HPLC analysis; assay type: physicochemical
# In short: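 Solubility determined in PBS at 25 ℃ by the saturation shake-flask method. Quantified against calibration curves.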
# [9] = Stability of compound in nutrient medium with fetal bovine serum and antibiotic incubated for 6 days by HPLC analysis; conditions: 144 h
Compound,inhibition in vivo at 30 mg/kg (VCaP [1]),pIC50 (PC-3),pIC50 (CWR22R),inhibition at 30 µM (VCaP [2]),pIC50 (LNCaP [3]),inhibition [4],pIC50 (L02),pIC50 (VCaP [5]),inhibition [6],inhibition (LNCaP [7]),solubility at 24 h [8],Stability [9]
CNC(=O)c1ccc(N2C(=S)N(c3ccc(C#N)c(C(F)(F)F)c3)C(=O)C2(C)C)cc1F [ENZALUTAMIDE],43%,< 4.52,< 4.52,50%,6.72,inactive,,,,,,
CC(O)c1cc(C(=O)N[C@@H](C)Cn2ccc(-c3ccc(C#N)c(Cl)c3)n2)n[nH]1 (stereo not given in full) [DAROLUTAMIDE],,< 4.52,< 4.52,,5.78,inactive,< 4.52,,,,,
C[C@@H](Cn1ccc(-c2ccc(C#N)c(Cl)c2)n1)Nc1ncnc2ccccc12,,< 4.52,5.36,,6.29,,4.89,5.88,Active,Active,,
CC(O)c1cc(C(=O)N[C@@H](C)Cn2ccc(-c3ccc(C#N)c(Cl)c3)n2)[nH]n1 (stereo not given in full) [DAROLUTAMIDE],,,,,,,,,,,223 µM,Stable
